Reference: publication PMC3655773 (Acta pharmaceutica Sinica. B, 2012)
Values joined by “and” are separate entries in the source; they are usually repeats but may differ in a detail not shown here. Equal entries are not always repeated. Where two headings read alike, the source gives them in different places.

Legend:
[1] = rat, microsomes
[2] = Pharmacokinetic assay in rat; settings: male SD rats; for F (oral bioavailability): i.g. 20 mg/kg vs 3 i.v. 2 mg/kg, dose-normalized AUC(0-t)
[3] = Water solubility analysis; assay type: physicochemical; settings: pH 7.4, room temperature
Procedure, shortened: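 Excess test compound in water buffered to pH 7.4 with K2HPO4 phosphate, sonicated with stirring for 1 h at room temperature, then filtered. Supernatant analysed by HPLC on a C18 column (70% MeCN/30% water, 1.0 mL/min, UV 320 nm). Saturated concentration taken from peak area against a five-point (five-fold step) standard curve in MeCN, diluted from an acetonitrile stock.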

[4] = test system: HIV-1; settings: previous studies, cited from earlier work; for EC50: anti-HIV potency; for TI: therapeutic index
[5] = cited from earlier work
[6] = In vitro metabolic stability in SD rat liver microsomes; settings: 1 μM, NADPH; for k obs (degradation rate constant): SD rat liver microsomes 0.1 mg/mL, parent compound 3 measured; for T1/2: apparent in vitro half-life; for T1/2 / CLint: SD rat liver microsomes; for CLint: intrinsic clearance
[7] = in vitro; settings: Sprague-Dawley, rat, microsomes, pH 7.4
[8] = cited from earlier work; remark: listed apart in the source
[9] = i.g. 20 mg/kg in 10% PEG400, parent 3 measured
[10] = i.g. 20 mg/kg in 10% PEG400, plasma parent compound 3 measured

| Structure (SMILES) | CLint [1] [µL/min/mg] | T1/2 [1] [min] | CL [2, 9] [mL/min/kg] | Cmax [2, 9] [ng/mL] | MRT(0-t) [2, 9] [min] | Tmax [2, 9] [min] | Vd [2, 9] [L/kg] | AUC(0-t) [2, 10] [ng·L/mL] | F (oral bioavailability) [2] | k obs (degradation rate constant) [6] | T1/2 [6] [min] | CLint [6] [µL/min/mg] | further results |
| --- | --- | --- | --- | --- | --- | --- | --- | --- | --- | --- | --- | --- | --- |
| Cc1c(COC(=O)CCC(=O)O)c(=O)oc2c3c(ccc12)OC(C)(C)[C@H](OC(=O)[C@@]12CC[C@@](C)(C(=O)O1)C2(C)C)[C@@H]3OC(=O)[C@@]12CC[C@@](C)(C(=O)O1)C2(C)C (relative stereo) [Compound 8, 4-Oxo-4-[(3′,4′-di-0-(S)-camphanoyl-4-methyl-(+)-cis-kellactone-3-yl)methoxy]butanok acid] | 270 | 25.93 | 0.567 ± 0.067 | 398.5 ± 29.00 | 91.02 ± 12.4 | 30 | 0.102 ± 0.011 | 588.9 ± 72.06 | 12.4% | – | – | – | AUC ([2]; i.g. 20 mg/kg): 588.9 ng·h/mL |
| Cc1c(CO)c(=O)oc2c3c(ccc12)OC(C)(C)[C@H](OC(=O)C12CCC(C)(C(=O)O1)C2(C)C)[C@@H]3OC(=O)C12CCC(C)(C(=O)O1)C2(C)C (stereo partly shown) [Compound 3, 3-hydroxymethyl-4-methyl-DCK] | – | – | 0.333 ± 0.083 | 530.7 ± 120.8 | 119 ± 28.7 | 34.8 | 0.079 ± 0.039 | 966.3 ± 219.7 | 17.3% | 0.039 | 17.92 | 390 | Water solubility [3]: 8.4 µg/mL; EC50 [4]: 4 nM; TI [4]: 6225; bioavailability (F) ([5]; in rat, previous studies): 15%; AUC(0-t) ([2]; i.v. 2 mg/kg in 10% PEG400): 558.4 ± 8.71 ng·L/mL; CL ([2]; i.v. 2 mg/kg in 10% PEG400): 0.05 ± 0.0017 mL/min/kg; MRT(0-t) ([2]; i.v. 2 mg/kg in 10% PEG400): 74.1 ± 10.1 min; Vd ([2]; i.v. 2 mg/kg in 10% PEG400): 0.008 ± 0.002 L/kg |
| Cc1c(COC(=O)C(N)CC(C)C)c(=O)oc2c3c(ccc12)OC(C)(C)[C@H](OC(=O)[C@@]12CCC(C)(C(=O)O1)C2(C)C)[C@@H]3OC(=O)[C@@]12CCC(C)(C(=O)O1)C2(C)C (relative stereo) [Compound 12, [3′,4′-Di-O-(S) -camphanoyl-4-methyl-(+)-cis-kellactone-3-yl]methyl 2-amino-4-methyl-pentanoate] | – | – | 0.433 ± 0.083 | 529.0 ± 192.9 | 77.16 ± 5.1 | 30 | 0.049 ± 0.020 | 775.6 ± 162.9 | 15.8% | 0.023 | 30.77 | 230 | – |
| Cc1c(COC(=O)C(N)C(C)C)c(=O)oc2c3c(ccc12)OC(C)(C)[C@H](OC(=O)[C@@]12CCC(C)(C(=O)O1)C2(C)C)[C@@H]3OC(=O)[C@@]12CCC(C)(C(=O)O1)C2(C)C (relative stereo) [Compound 11, [3′,4′-Di-O-(S)-camphanoyl-4-methyl-(+)-cis-kellactone-3-yl]methyl 2-amino-3-methyl-butanoate] | – | – | – | – | – | – | – | – | – | 0.023 | 30.09 | 230 | – |
| Cc1cc(=O)oc2c3c(ccc12)OC(C)(C)[C@H](OC(=O)C12CCC(C)(C(=O)O1)C2(C)C)[C@@H]3OC(=O)C12CCC(C)(C(=O)O1)C2(C)C (stereo partly shown) [Compound 2, 4-methyl-DCK] | – | – | – | – | – | – | – | – | – | – | – | – | EC50 [4]: 1.5 nM; TI [4]: 15,733; bioavailability ([5]; rat, in vivo): poor bioavailability |
| CC(C)NCC(O)COc1cccc2ccccc12 (stereo not shown) [PRO, propranolol] | – | – | – | – | – | – | – | – | – | – | – | – | half-life at 1 μM [7]: 20.7 min; T1/2 in vivo [8]: a Reference compounds: propranolol (moderate metabolism in vivo with T1/2 of 3–5 h). |

Further lines, with some results ahead:

| CLint [1] [µL/min/mg] | T1/2 [1] [min] | CL [2, 9] [mL/min/kg] | Cmax [2, 9] [ng/mL] | MRT(0-t) [2, 9] [min] | Tmax [2, 9] [min] | Vd [2, 9] [L/kg] | AUC(0-t) [2, 10] [ng·L/mL] | F (oral bioavailability) [2] | Structure (SMILES) | k obs (degradation rate constant) [6] | T1/2 [6] [min] | CLint [6] [µL/min/mg] | further results |
| --- | --- | --- | --- | --- | --- | --- | --- | --- | --- | --- | --- | --- | --- |
| 260 | 26.54 | 0.667 ± 0.167 | 191.1 ± 2.48 | 128.2 ± 7.38 | 45 | 0.123 ± 0.058 | 477.8 ± 128.7 | 9.8% | Cc1c(COC(=O)CN)c(=O)oc2c3c(ccc12)OC(C)(C)[C@H](OC(=O)[C@@]12CCC(C)(C(=O)O1)C2(C)C)[C@@H]3OC(=O)[C@@]12CCC(C)(C(=O)O1)C2(C)C.Cl (relative stereo) [Compound 13, [3′,4′-Di-O-(S)-camphanoyl-4-methyl-(+)-cis-kellactone-3-yl]methyl 2-aminoacetate hydrochloride salt] | – | – | – | – |
| 200 | 35.27 | 1.7 ± 0.333 | 80.9 ± 18.80 | 159.5 ± 40.9 | 22.8 | 0.669 ± 0.422 | 157.9 ± 42.94 | 3.3% | Cc1c(COC(=O)CCC(=O)O)c(=O)oc2c3c(ccc12)OC(C)(C)[C@H](OC(=O)[C@@]12CC[C@@](C)(C(=O)O1)C2(C)C)[C@@H]3OC(=O)[C@@]12CC[C@@](C)(C(=O)O1)C2(C)C (relative stereo) [Compound 6, 4-Oxo-4-[(3′,4′-di-0-(S)-camphanoyl-4-methyl-(+)-cis-kellactone-3-yl)methoxy]butanok acid] | – | – | – | AUC ([2]; i.g. 20 mg/kg): 157.9 ng·h/mL |
| 1780 | 3.90 | 0.617 ± 0.017 | 163.6 ± 13.56 | 214.9 ± 18.4 | 15 | 0.467 ± 0.063 | 384.1 ± 6.21 | 7.5% | Cc1c(COC(=O)CN)c(=O)oc2c3c(ccc12)OC(C)(C)[C@H](OC(=O)[C@@]12CCC(C)(C(=O)O1)C2(C)C)[C@@H]3OC(=O)[C@@]12CCC(C)(C(=O)O1)C2(C)C (relative stereo) [Compound 9, [3′,4′-Di-O-(S)-camphanoyl-4-methyl-(+)-cis-kellactone-3-yl]methyl 2-aminoacetate] | – | – | – | – |
| 140 | 49.26 | 0.267 ± 0.12 | 621.5 ± 79.67 | 107.6 ± 10.9 | 45 | 0.045 ± 0.017 | 1296.5 ± 437.6 | 26% and 25.7% | Cc1c(COC(=O)C(C)N)c(=O)oc2c3c(ccc12)OC(C)(C)[C@H](OC(=O)[C@@]12CCC(C)(C(=O)O1)C2(C)C)[C@@H]3OC(=O)[C@@]12CCC(C)(C(=O)O1)C2(C)C (relative stereo) [Compound 10, [3′,4′-Di-O-(S)-camphanoyl-4-methyl-(+)-cis-kellactone-3-yl]methyl 2-aminopropanoate] | – | – | – | Water solubility [3]: 18 µg/mL; systemic clearance (CL) ([2]; i.g. 20 mg/kg): 16 mL/min/kg |
